Compound activity from PubChem BioAssay.
Most compounds without a hit are left out; they make up all but 0.99% or so of the library.
MT1-MMP act inh = inhibitors of human MT1-MMP activation | P50281 | HT1080 RFP-PRO-GFP cells, GFP/RFP ratio fluorescence, overnight; percent of plate control window, DMSO zero | GFP/RFP ratio change, % at 20 µM | hit rate 0.061% among 360,000 | AID 651647;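 active = GFP/RFP ratio change of at least 30% with cell ATP level not reduced by more than half and red fluorescence within 50% of control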
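Test system: HT1080 cells expressing an RFP-PRO-GFP fluorescent reporter construct / Compound dosing: single-point 20 µM compound, 1% DMSO / Schedule: cells overnight before dosing, compound overnight, 37 °C, 5% CO2 / Evaluation: GFP/RFP fluorescence ratio / Control set: DMSO and RFP-L50D-GFP cell wells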
SKN-1 inh = inhibitors of C. elegans SKN-1; C. elegans VP596 Pgst-4::GFP/RFP ratio, acrylamide-induced, 24 h; inhibition, % at 21.8 µM; hit rate 0.49% among 360,000;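 active = interference check ratio from 0.5 to 1.5 plus GFP to RFP signal ratio inhibition reaching or exceeding a fixed threshold, cut at about 30% in these data, passing the limit was not always enough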
NOD2-RIPK2 inh = NOD2-RIPK2 protein interaction inhibition. O43353. CHO BLA complementation NOD2-RIPK2, CCF4 ratio. inhibition, % at 4.98 µM. hit rate 0.38% among 360,000; in the data active = inhibition above about 21%;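 also: 0% = vehicle only and 100% = reference blocker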
TLR9-MyD88 block = TLR9-MyD88 interaction inhibition. CHO BLA complementation TLR9-MyD88, CCF4 FRET ratio. inhibition, % at 4.98 µM. hit rate 0.21% among 340,000;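 active = inhibition above the mean over all tested compounds plus 3 SD, cut at about 21% in these data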;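 also: 0% = DMSO only wells and 100% = clavulanate BLA inhibitor control wells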
TLR4 MyD88 comp = blocks binding of human TLR4 to MyD88; hit rate 0.18% among 200,000; AID 861; inhibition, % at 8.4 µM; HeLa CL3-4 TLR4/MyD88 BLA complementation, FRET ratio; O00206+Q99836; in the data active = inhibition above about 25%;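 also: 0% = vehicle and 100% = reference inhibitor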
TLR9-MyD88 cf = TLR9-MyD88 interaction inhibition, confirmation; shares compounds with TLR9-MyD88 block; CHO TLR9/MyD88 BLA complementation, CCF4 FRET ratio; inhibition, % at 4.98 µM; hit rate 51% among 680; AID 540250;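 active = mean inhibition across three repeats above about 21% taken from the earlier screen, limit read from the data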;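 also: blue over green emission ratio reports constitutive TLR9 MyD88 association via BLA complementation; 0% = DMSO vehicle wells and 100% = clavulanate BLA inhibitor wells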
BLA nonselective = counter-screen for TLR9-MyD88 inhibitors: non-selective beta-lactamase inhibitors | shares compounds with TLR9-MyD88 block | CHO-BLA cells, CCF4 FRET ratio, BLA reporter | inhibition, % at 4.98 µM | hit rate 7% among 680;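 active = mean inhibition above a 50% cutoff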;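 also: counterscreen of TLR9-MyD88 hits on CMV-driven BLA in CHO-K1 cells; 0% = DMSO alone and 100% = clavulanate blocking BLA; higher means less blue over green ratio so more BLA blockade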
TLR9 CHO cytotox = CHO cell toxicity counter-screen for TLR9-MyD88 inhibitors | shares compounds with TLR9-MyD88 block | TLR9-MyD88 CHO cells cytotoxicity, luminescence | inhibition, % at 4.98 µM | hit rate 39% among 680; in the data active = inhibition above about 11%
Starred values were filed as active, the others as inactive; x = not tested or not shown.

SMILES	MT1-MMP act inh	SKN-1 inh	NOD2-RIPK2 inh	TLR9-MyD88 block	TLR4 MyD88 comp	TLR9-MyD88 cf	BLA nonselective	TLR9 CHO cytotox
Cc1ccc(-c2csc3ncnc(SCC(=O)NCc4ccc5c(c4)OCO5)c23)cc1	-8	10	-2	0	5	x	x	x
COc1ccc(NC(=O)CSc2nnc(C)c3ccccc23)cc1	1	6	-7	7	x	x	x	x
COc1ccc(-c2cnc(C(N)=O)c(=O)[nH]2)cc1	-9	10	-14	4	x	x	x	x
COc1ccc(S(=O)(=O)N(C)c2ccc(C(=O)NCc3ccccn3)cc2)cc1OC	-3	12	2	-3	x	x	x	x
O=C(NCc1ccco1)c1cccc2c1C(=O)c1ccc(N3CCC(Cc4ccccc4)CC3)cc1S2(=O)=O	-172	-3	32*	27*	x	37*	39	6
CC(=O)Nc1sc(N/N=C\c2ccc(O)cc2)nc1-c1cccs1	-1	-1	0	0	x	x	x	x
CCOc1cc(C2NN=C(c3ccc(C)cc3)S2)ccc1O (stereo not drawn)	0	-7	15	21*	6	11	10	10
COc1ccccc1OCCC(=O)NNC(=O)c1ccccc1F	5	-13	-5	-5	x	x	x	x
COc1ccc2c(c1)-c1c(sn(-c3ccccc3)c1=S)C(C)(C)N2	-3	4	-3	8	-11	x	x	x
CN(C)C=Nc1nonc1-c1ccccc1	0	6	0	-9	x	x	x	x
OCCN1CCN(CC(O)COc2ccc(C34CC5CC(CC(C5)C3)C4)cc2)CC1 (stereo not drawn)	-5	6	5	22*	-4	5	5	40*
O=C(Cn1c(Cn2c(-c3cnccn3)nc3ccccc32)nc2ccccc21)c1ccc(OC(F)(F)F)cc1	0	-2	2	x	x	x	x	x
COc1ccc(OCC(O)CNC(=O)/C=C/c2cccc([N+](=O)[O-])c2)cc1 (stereo not drawn)	-1	-4	-1	23*	6	-3	-1	2
NNC(=O)c1oc2nc(-c3cccs3)cc(-c3ccco3)c2c1N	-51	5	4	22*	x	12	14	-2
Cc1cnn(-c2nc(-c3cccs3)cc(C(F)(F)F)n2)c1	-2	21	10	-3	-1	x	x	x
COc1ccc(-c2cc(C(=O)NCc3ccco3)c3ccccc3n2)c(OC)c1	0	9	-4	33*	x	1	-1	-2
Cc1ccc(S(=O)(=O)c2ccc([N+](=O)[O-])o2)cc1	15	10	93*	44*	x	51*	19	99*
O=CN1CCN(C(=O)c2ccccc2Cl)CC1	5	-5	-5	44*	-2	-5	-5	-2
Cc1[nH]n(-c2ccccc2)c(=O)c1C=NCC1CCCO1 (stereo not drawn)	0	5	-4	26*	-6	4	-1	2
O=C(NCc1cccc(C(F)(F)F)c1)c1cccc2c1C(=O)c1ccc(N3CCC(Cc4ccccc4)CC3)cc1S2(=O)=O	-128	4	20	31*	x	45*	47	8
COC1C=CC=C(C)C(=O)NC2=CC(=O)C(N)=C(CC(C)CC(OC)C(O)C(C)C=C(C)C1OC(N)=O)C2=O (stereo not drawn)	4	12	13	24*	x	2	-4	85*
Cc1cc(Nc2ccccc2C(=O)O)n(-c2ccc([N+](=O)[O-])cc2)n1	6	-4	-1	-7	x	x	x	x
O=C(CN1C(=O)S/C(=C\C=C\c2ccccc2)C1=O)Nc1ccccc1C(=O)O	7	2	-4	-5	x	x	x	x
CC(OC(=O)/C(C#N)=C/c1ccc(N(C)C)cc1)C(=O)NCc1ccco1 (stereo not drawn)	-21	60	4	24*	x	8	9	-4
COc1ccc(C2=CC(c3ccco3)n3ncnc3N2)cc1 (stereo not drawn)	-91	1	21*	28*	8	8	10	7
Cc1ccc(N2C(=O)NC(NS(=O)(=O)c3ccc(C)cc3)(C(F)(F)F)C2=O)cc1 (stereo not drawn)	2	9	-5	21*	x	-2	-4	2
